For assay [1], the target named is Vascular endothelial growth factor receptor 2 (Homo sapiens, UniProt P35968). As to the kind of experiment: Inhibition of VEGFR2.
Assay [2] concerns the target T1, NUAK family SNF1-like kinase 1 (Homo sapiens) (UniProt O60285).
T1 sequence (whole entry): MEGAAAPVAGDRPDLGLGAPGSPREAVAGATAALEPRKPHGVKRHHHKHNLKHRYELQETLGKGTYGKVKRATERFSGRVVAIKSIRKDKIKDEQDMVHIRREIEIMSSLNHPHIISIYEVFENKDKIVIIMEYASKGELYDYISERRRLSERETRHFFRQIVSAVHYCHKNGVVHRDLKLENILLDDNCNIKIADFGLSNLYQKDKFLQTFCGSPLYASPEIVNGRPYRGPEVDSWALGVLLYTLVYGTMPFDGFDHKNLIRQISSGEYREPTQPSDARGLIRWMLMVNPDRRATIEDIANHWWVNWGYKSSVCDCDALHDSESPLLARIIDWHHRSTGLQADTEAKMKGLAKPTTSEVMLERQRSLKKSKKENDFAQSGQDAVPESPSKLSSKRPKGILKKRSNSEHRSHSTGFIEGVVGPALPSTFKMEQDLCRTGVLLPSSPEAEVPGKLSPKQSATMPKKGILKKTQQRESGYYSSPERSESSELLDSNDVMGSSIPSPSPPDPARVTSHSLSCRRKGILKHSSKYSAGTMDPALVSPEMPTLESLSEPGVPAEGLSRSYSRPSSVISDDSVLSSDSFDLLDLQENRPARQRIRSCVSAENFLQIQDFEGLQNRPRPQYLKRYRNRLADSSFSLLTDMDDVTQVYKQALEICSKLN
As to the kind of experiment: Inhibition of ARK5 up to 100 uM.

For assay [3], the target named is Insulin-like growth factor 1 receptor (Homo sapiens) (UniProt P08069). As to the kind of experiment: Inhibition of IGF1R up to 100 uM. The gist of the method:
(§1)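 Buffer: HEPES-NaOH pH 7.5, Mg2+/Mn2+, vanadate, DTT, PEG20000, 1% DMSO. Incubated 30 °C for 80 min, stopped with 2% H3PO4, washed, and scintillation-counted. IC50 from 10 concentrations in singlicate.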

Assay [4] concerns the target Focal adhesion kinase 1 (Homo sapiens) (UniProt Q05397). As to the kind of experiment: Inhibition of FAK up to 100 uM. The gist of the method:
as §1

Assay [5] has as its target Cyclin-dependent kinase 4/cyclin D1 (Homo sapiens) (UniProt P11802+P24385). Kind of assay: Inhibition of CDK4/Cyclin D1 up to 100 uM. Format: protein-complex assay. In outline:
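Buffer: HEPES-NaOH pH 7.5, Mg2+/Mn2+, vanadate, DTT, PEG20000, 1% DMSO. Incubated 80 min at 30 °C, stopped with 2% H3PO4, washed with 0.9% NaCl, and counted by scintillation. IC50 from 10 concentrations, singlicate.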

Assay [6] addresses Receptor tyrosine-protein kinase erbB-2 (Homo sapiens, UniProt P04626). Kind of assay: Inhibition of ERBB2. In outline: as §1
In assay [7] the target is Mitogen-activated protein kinase kinase kinase 8 (Homo sapiens) (UniProt P41279). As to the kind of experiment: Inhibition of COT.
Mitogen-activated protein kinase kinase kinase 8 (Homo sapiens), sequence (P41279 whole entry): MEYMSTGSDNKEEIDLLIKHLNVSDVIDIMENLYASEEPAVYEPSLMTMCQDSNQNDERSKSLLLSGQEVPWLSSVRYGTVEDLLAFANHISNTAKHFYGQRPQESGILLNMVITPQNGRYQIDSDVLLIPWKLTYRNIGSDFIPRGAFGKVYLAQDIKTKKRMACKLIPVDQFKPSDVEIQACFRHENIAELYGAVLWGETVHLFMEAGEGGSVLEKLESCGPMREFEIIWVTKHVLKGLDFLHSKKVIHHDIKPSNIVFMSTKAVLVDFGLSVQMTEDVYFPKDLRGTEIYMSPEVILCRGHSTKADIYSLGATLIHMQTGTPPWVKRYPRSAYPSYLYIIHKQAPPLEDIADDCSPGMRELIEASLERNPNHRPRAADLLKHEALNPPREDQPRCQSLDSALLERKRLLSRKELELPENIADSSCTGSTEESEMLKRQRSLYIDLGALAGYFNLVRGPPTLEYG
Assay [8] concerns the target Angiopoietin-1 receptor (Homo sapiens, UniProt Q02763). As to the kind of experiment: Inhibition of TIE2.
Assay [9] addresses T2, Ephrin type-B receptor 4 (Homo sapiens) (UniProt P54760).
T2 sequence (whole entry): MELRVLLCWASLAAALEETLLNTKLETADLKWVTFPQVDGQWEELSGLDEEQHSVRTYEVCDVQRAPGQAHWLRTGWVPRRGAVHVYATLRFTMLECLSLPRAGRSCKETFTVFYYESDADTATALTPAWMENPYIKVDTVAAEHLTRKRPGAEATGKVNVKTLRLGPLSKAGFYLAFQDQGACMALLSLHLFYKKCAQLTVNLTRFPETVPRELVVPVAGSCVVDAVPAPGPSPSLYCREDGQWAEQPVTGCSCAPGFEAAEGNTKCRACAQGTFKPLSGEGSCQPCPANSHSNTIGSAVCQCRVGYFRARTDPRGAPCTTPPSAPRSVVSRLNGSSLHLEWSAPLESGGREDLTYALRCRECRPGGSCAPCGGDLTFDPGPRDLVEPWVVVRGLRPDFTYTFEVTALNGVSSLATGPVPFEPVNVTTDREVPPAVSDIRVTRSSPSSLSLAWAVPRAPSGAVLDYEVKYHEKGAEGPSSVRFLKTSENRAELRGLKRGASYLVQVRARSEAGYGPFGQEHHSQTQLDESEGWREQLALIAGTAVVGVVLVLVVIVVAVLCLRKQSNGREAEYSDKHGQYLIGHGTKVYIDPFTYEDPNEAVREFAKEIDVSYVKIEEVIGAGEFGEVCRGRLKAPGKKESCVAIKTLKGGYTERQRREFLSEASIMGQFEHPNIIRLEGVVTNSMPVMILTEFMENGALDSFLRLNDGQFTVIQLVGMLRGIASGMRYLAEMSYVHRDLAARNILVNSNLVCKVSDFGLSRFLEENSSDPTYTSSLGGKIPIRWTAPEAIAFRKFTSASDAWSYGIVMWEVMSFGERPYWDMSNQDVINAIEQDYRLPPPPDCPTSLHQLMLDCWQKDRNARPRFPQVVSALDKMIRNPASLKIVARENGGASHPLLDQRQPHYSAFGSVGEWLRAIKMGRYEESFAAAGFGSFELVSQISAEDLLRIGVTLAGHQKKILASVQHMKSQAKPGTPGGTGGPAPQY
As to the kind of experiment: Inhibition of EPHB4 up to 100 uM. In outline: as §1

The target in assay [10] is Proto-oncogene tyrosine-protein kinase Src (Homo sapiens, UniProt P12931). As to the kind of experiment: Inhibition of SRC.
Proto-oncogene tyrosine-protein kinase Src, sequence (P12931 2-536 limits assumed): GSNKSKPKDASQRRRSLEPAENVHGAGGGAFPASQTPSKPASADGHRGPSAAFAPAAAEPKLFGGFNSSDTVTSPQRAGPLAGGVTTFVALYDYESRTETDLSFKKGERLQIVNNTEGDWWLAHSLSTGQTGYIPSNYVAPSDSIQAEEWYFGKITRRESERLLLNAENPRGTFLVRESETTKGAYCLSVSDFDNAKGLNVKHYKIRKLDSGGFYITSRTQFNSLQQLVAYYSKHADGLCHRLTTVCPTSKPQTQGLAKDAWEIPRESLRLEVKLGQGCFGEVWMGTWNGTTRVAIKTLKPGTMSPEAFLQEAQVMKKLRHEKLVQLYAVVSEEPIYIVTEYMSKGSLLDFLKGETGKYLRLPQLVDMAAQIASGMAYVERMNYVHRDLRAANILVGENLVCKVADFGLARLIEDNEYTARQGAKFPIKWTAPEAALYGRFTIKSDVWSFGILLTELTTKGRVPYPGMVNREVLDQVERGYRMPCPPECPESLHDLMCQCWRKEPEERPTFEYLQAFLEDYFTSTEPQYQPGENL
The test system of assay [11] is Serine/threonine-protein kinase B-raf (Homo sapiens), P15056 [V600E]. Kind of assay: Inhibition of BRAF V600E mutant.
Assay [12] addresses Insulin receptor (Homo sapiens) (UniProt P06213). As to the kind of experiment: Inhibition of INSR up to 100 uM.
Assay [13] has as its target Platelet-derived growth factor receptor beta (Homo sapiens) (UniProt P09619). As to the kind of experiment: Inhibition of PDGFRbeta up to 100 uM.
Assay [14] has as its target Serine/threonine-protein kinase PLK1 (Homo sapiens) (UniProt P53350). Kind of assay: Inhibition of PLK1 up to 100 uM. In outline:
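Run in HEPES-NaOH pH 7.5 with MgCl2, MnCl2, orthovanadate, DTT, PEG20000 and 1% DMSO at 30 °C for 80 min. IC50 from 10 concentrations, singlicate.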

Assay [15] deals with RAC-alpha serine/threonine-protein kinase (Homo sapiens) (UniProt P31749). As to the kind of experiment: Inhibition of AKT1 up to 100 uM. In outline:
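Radiometric kinase assay with recombinant AKT1 (50–400 ng) and GSK3(14-27) peptide substrate. Incubated 80 min at 30 °C, stopped with 2% H3PO4, washed with 0.9% NaCl. IC50 from 10 concentrations in singlicate.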

Assay [16] deals with MAP kinase-interacting serine/threonine-protein kinase 1 (Homo sapiens) (UniProt Q9BUB5). Kind of assay: Inhibition of MNK1 at 10 uM.

Activity calls are given as the source filed them. The rule behind the calls is not given here.

Receptor tyrosine-protein kinase erbB-2, sequence (P04626 whole entry): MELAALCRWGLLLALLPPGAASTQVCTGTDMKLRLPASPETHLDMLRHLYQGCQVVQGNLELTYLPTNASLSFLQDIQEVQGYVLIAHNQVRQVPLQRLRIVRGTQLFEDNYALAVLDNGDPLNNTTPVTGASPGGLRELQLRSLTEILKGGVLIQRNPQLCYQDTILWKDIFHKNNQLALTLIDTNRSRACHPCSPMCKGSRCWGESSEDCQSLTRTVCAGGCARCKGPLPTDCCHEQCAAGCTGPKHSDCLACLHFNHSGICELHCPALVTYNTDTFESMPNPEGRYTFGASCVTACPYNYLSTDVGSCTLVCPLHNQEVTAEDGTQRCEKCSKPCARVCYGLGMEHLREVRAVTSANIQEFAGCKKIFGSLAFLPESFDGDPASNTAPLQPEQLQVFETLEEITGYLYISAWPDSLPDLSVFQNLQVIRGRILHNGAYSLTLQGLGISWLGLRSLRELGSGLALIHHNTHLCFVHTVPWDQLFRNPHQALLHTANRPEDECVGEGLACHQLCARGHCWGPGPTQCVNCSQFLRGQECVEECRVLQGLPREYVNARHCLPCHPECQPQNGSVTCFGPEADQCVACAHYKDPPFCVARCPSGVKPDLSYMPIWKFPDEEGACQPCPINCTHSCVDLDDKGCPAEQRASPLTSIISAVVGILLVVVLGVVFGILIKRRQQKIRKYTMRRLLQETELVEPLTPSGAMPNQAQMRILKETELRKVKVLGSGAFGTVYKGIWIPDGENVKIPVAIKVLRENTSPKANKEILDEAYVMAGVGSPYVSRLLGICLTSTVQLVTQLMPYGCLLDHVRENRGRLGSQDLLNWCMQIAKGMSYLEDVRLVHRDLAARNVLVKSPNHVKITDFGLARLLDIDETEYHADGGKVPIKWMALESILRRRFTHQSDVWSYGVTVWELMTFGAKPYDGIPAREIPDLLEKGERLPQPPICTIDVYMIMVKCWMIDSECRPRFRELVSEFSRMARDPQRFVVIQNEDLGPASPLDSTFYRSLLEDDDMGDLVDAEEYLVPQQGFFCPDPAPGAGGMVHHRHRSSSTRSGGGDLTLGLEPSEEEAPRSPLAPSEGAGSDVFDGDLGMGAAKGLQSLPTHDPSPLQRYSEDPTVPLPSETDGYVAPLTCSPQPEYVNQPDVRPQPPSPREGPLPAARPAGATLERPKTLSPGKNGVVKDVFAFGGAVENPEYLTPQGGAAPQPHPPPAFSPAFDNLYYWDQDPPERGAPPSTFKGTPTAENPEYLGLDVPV
Insulin receptor (Homo sapiens), sequence (P06213 28-758 limits assumed): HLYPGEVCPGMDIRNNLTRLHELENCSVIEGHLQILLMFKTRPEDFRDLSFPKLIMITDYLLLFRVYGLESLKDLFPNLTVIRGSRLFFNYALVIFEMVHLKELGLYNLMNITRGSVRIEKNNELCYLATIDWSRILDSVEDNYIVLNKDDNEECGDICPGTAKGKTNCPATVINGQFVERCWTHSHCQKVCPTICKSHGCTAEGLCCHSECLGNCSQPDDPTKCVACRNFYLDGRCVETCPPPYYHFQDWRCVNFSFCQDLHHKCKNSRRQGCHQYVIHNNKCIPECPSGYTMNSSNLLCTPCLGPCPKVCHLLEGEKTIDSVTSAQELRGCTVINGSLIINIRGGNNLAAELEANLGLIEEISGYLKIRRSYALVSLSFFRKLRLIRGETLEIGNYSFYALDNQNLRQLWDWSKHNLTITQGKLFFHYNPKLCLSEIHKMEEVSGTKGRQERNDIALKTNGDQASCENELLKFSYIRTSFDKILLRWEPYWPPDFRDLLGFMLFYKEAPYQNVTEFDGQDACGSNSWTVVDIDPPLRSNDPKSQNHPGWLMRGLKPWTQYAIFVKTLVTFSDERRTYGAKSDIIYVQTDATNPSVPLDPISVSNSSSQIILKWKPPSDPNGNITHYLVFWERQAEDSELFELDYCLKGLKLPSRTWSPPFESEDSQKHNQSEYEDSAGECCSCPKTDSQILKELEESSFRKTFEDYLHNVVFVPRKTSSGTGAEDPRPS
Insulin receptor (Homo sapiens), sequence (P06213 763-1382 limits assumed): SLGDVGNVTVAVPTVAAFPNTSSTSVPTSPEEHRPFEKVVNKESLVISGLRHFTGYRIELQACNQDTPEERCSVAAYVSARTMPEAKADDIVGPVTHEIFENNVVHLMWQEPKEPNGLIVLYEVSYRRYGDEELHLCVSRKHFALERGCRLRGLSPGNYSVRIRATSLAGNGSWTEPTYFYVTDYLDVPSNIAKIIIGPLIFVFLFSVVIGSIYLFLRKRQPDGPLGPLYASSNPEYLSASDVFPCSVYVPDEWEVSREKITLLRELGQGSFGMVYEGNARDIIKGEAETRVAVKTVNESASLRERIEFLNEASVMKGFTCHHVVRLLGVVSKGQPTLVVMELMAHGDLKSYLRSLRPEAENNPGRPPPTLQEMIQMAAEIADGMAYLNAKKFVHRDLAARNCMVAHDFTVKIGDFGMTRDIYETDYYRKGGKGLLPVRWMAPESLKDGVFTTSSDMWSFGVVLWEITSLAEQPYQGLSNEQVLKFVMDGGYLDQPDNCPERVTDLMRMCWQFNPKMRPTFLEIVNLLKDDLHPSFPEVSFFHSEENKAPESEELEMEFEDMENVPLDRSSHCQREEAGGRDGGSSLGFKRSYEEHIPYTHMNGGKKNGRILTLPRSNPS
Platelet-derived growth factor receptor beta (Homo sapiens), sequence (P09619 whole entry): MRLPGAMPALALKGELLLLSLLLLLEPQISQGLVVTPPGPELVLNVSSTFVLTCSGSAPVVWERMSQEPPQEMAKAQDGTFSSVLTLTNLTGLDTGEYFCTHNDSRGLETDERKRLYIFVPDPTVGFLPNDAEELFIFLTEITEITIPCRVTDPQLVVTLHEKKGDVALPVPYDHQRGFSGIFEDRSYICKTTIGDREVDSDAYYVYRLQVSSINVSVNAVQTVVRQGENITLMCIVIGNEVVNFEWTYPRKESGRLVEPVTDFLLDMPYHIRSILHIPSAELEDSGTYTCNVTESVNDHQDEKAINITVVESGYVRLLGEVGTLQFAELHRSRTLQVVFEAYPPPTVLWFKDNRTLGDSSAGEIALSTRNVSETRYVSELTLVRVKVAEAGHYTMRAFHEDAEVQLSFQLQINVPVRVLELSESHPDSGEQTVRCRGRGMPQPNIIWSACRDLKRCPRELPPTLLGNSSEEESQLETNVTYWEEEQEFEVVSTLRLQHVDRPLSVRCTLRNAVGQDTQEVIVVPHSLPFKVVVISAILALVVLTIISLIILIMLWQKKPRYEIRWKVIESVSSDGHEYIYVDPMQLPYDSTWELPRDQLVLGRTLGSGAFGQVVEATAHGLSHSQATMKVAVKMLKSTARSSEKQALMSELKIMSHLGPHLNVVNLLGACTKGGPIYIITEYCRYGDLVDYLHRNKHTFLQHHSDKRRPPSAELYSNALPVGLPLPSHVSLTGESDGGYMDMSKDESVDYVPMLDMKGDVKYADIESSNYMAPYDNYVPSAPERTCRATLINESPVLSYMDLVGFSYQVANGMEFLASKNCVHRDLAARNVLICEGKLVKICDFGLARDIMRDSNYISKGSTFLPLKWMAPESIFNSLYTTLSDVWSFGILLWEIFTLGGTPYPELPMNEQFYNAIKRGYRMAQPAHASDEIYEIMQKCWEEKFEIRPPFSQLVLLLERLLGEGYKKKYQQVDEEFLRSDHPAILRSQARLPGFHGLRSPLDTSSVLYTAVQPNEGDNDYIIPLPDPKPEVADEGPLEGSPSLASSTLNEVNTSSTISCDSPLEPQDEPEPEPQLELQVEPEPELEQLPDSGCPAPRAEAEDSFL

Usually IC50 stands for the concentration at which inhibition is half-maximal. Broadly, the inhibition is the change of the read-out against control, counted positive when it falls. Take `Nc1ncnc2c1ncn2CC(=O)c1cccnc1`: the IC50 in [1] was 58 µM; in assay [10] it was 75 µM. Also, the inhibition entry in assay [2], in [3], in assay [4], in assay [5], in [6] and in assay [7] was “inactive” throughout. Besides, the inhibition result in assay [8], in assay [9], in assay [11], in assay [12], in [13] and in [14] was “inactive” throughout. In addition, the inhibition entry in assay [15] was “inactive”.

Take `CN(C)c1ncnc2c1ncn2CC(=O)c1c[nH]c2ccccc12`: the inhibition entry in assay [1], in assay [2], in assay [3], in assay [4], in assay [5] and in [6] was “inactive” throughout. The inhibition entry in assay [7], in [8], in [9], in assay [10], in [11] and in [12] was “inactive” throughout. Moreover, the inhibition entry in [13], in assay [14] and in assay [15] was “inactive” throughout.

`Nc1ncnc2ncn(CC(=O)c3ccccc3)c12`: the inhibition entry in assay [1], in assay [2], in assay [3], in assay [4], in [5] and in assay [6] was “inactive” each time. For the same compound, the inhibition entry in [7], in [8], in [9], in [10], in assay [11] and in assay [12] was “inactive” in each case. The inhibition result in assay [13], in [14] and in [15] was “inactive” in each case.

Consider `COc1ncnc2ncn(CC(=O)c3ccccc3)c12`, for which the inhibition result in assay [1], in [2], in [3], in assay [4], in [5] and in [6] was “inactive” in each case. The inhibition result in assay [7], in assay [8], in [9], in [10], in assay [11] and in assay [12] was “inactive” each time. Also, the inhibition result in assay [13], in assay [14] and in assay [15] was “inactive” each time.

Consider `Nc1ncnc2c1ncn2CC(=O)c1ccccn1`, for which the inhibition entry in assay [1], in assay [2], in assay [3], in assay [4], in assay [5] and in assay [6] was “inactive” each time. For the same compound, the inhibition result in assay [7], in [8], in assay [9], in assay [10], in [11] and in [12] was “inactive” each time. For the same compound, the inhibition entry in assay [13], in assay [14] and in [15] was “inactive” each time.

In the case of `COc1ncnc2c1ncn2CC(=O)c1ccccc1`, the IC50 in [1] came out at 25 µM. Further, the inhibition entry in assay [2], in [3], in assay [4], in [5], in assay [6] and in assay [7] was “inactive” in each case. For the same compound, the inhibition result in [8], in [9], in assay [10], in assay [11], in assay [12] and in [13] was “inactive” in each case. Besides, the inhibition result in assay [14] and in assay [15] was “inactive” throughout.

Turning to `Nc1ncnc2c1ncn2CC(=O)c1ccccc1`, the inhibition result in assay [2], in assay [3], in [4], in assay [5], in assay [7] and in assay [9] was “inactive” in each case. For the same compound, the inhibition entry in [11], in [12], in assay [13], in [14] and in assay [15] was “inactive” in each case.

Take `Nc1ncnc2c1ncn2CC(=O)c1c[nH]c2ccccc12`: the IC50 worked out at 81 µM in assay [1], 95 µM in assay [6] and 85 µM in [8]. The inhibition result in [2], in [3], in assay [4], in assay [5], in [7] and in assay [9] was “inactive” in each case. Further, the inhibition entry in [10], in [12], in assay [13], in assay [14] and in [15] was “inactive” in each case. Further, in assay [16], the inhibition was determined as 73%.
